# Reference: ChEMBL document CHEMBL1157464, “1-[(3-Aryloxy-3-aryl)propyl]-1H-imidazoles, new imidazoles with potent activity against Candida albicans and dermatophytes. Synthesis, structure-activity relationship, and molecular modeling studies” (J Med Chem, 2008)
# System: Candida albicans
# Assay: Antifungal activity against Candida albicans ATCC 10261 at 35 degC after 48 hrs by broth microdilution test
# Format: functional
# Conditions: not given
# Outline: (§1)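 Broth microdilution per NCCLS M27-A2. Stocks in 100% DMSO, diluted in RPMI 1640 with 0.165 M MOPS at pH 7.0; final range 0.25–128 µg/mL. Inoculum 1000–5000 cells/mL from SDA subcultures. […] C. parapsilosis ATCC22019 served as QC strain.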
SMILES,MIC [µg/mL],MIC90 [µg/mL]
Clc1ccc(OC(CCn2ccnc2)c2ccccc2)c(Cl)c1 (racemic),5.3,8

# Same assay, conditions: Candida albicans, ATCC 10261, 48 h; read-out: MIC
row,SMILES,MIC [µg/mL]
1,Clc1ccc(COC(Cn2ccnc2)c2ccc(Cl)cc2Cl)c(Cl)c1 (stereo not given) [MICONAZOLE],3.25
2,OC(Cn1cncn1)(Cn1cncn1)c1ccc(F)cc1F [FLUCONAZOLE],15.3

# Same assay, conditions: Candida albicans, ATCC 10261, 48 h; read-out: MIC50
row,SMILES,MIC50 [µg/mL]
1,Clc1ccc(COC(Cn2ccnc2)c2ccc(Cl)cc2Cl)c(Cl)c1 (stereo not given) [MICONAZOLE],4
2,OC(Cn1cncn1)(Cn1cncn1)c1ccc(F)cc1F [FLUCONAZOLE],2
3,Clc1ccc(OC(CCn2ccnc2)c2ccccc2)c(Cl)c1 (racemic),8

# Same assay, conditions: Candida albicans, ATCC 10261, 48 h; read-out: MIC90
row,SMILES,MIC90 [µg/mL]
1,Clc1ccc(COC(Cn2ccnc2)c2ccc(Cl)cc2Cl)c(Cl)c1 (stereo not given) [MICONAZOLE],4
2,OC(Cn1cncn1)(Cn1cncn1)c1ccc(F)cc1F [FLUCONAZOLE],64

# System: not listed separately
# Assay: Cytotoxicity against human U937 cells assessed as reduction of cell viability after 24 hrs by MTT assay
# Format: cell-based, U-937
# Conditions: not given
# Outline: (§2)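 U937 and K562 cells, from ATCC, plated at 5 × 10^4/mL in phenol-red-free RPMI-1640 with 20% FBS and penicillin/streptomycin. Compounds added 2 h later at 25–100 µg/mL, then 24 h at 37 °C. MTT at 1 mg/mL for 3 h, formazan dissolved in isopropanol with 0.1 N HCl, absorbance read at 570 nm. CC50 is the concentration reducing viability by 50% versus the drug-free control.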
row,SMILES,CC50 at 24 h [µM]
1,Clc1ccc(COC(Cn2ccnc2)c2ccc(Cl)cc2Cl)c(Cl)c1 (stereo not given) [MICONAZOLE],120
2,OC(Cn1cncn1)(Cn1cncn1)c1ccc(F)cc1F [FLUCONAZOLE],328
3,Clc1ccc(OC(CCn2ccnc2)c2ccccc2)c(Cl)c1 (racemic),166

# System: Candida parapsilosis
# Assay: Antifungal activity against Candida parapsilosis ATCC 22019 at 35 degC after 48 hrs by broth microdilution test
# Format: functional
# Conditions: not given
# Outline: as §1
row,SMILES,MIC [µg/mL]
1,Clc1ccc(OC(CCn2ccnc2)c2ccccc2)c(Cl)c1 (racemic),2

# Same assay, conditions: Lodderomyces parapsilosis, ATCC 22019, 48 h; read-out: MFC
row,SMILES,MFC [µg/mL]
1,Clc1ccc(COC(Cn2ccnc2)c2ccc(Cl)cc2Cl)c(Cl)c1 (stereo not given) [MICONAZOLE],0.5
2,OC(Cn1cncn1)(Cn1cncn1)c1ccc(F)cc1F [FLUCONAZOLE],8
3,Clc1ccc(OC(CCn2ccnc2)c2ccccc2)c(Cl)c1 (racemic),8

# Same assay, conditions: Lodderomyces parapsilosis, ATCC 22019, 48 h; read-out: MIC
row,SMILES,MIC [µg/mL]
1,Clc1ccc(COC(Cn2ccnc2)c2ccc(Cl)cc2Cl)c(Cl)c1 (stereo not given) [MICONAZOLE],1
2,OC(Cn1cncn1)(Cn1cncn1)c1ccc(F)cc1F [FLUCONAZOLE],0.5

# System: not listed separately
# Assay: Cytotoxicity against human K562 cells after assessed as reduction of cell viability 24 hrs by MTT assay
# Format: cell-based
# Conditions: not given
# Outline: as §2
row,SMILES,CC50 at 24 h [µM]
1,Clc1ccc(COC(Cn2ccnc2)c2ccc(Cl)cc2Cl)c(Cl)c1 (stereo not given) [MICONAZOLE],80
2,OC(Cn1cncn1)(Cn1cncn1)c1ccc(F)cc1F [FLUCONAZOLE],385
3,Clc1ccc(OC(CCn2ccnc2)c2ccccc2)c(Cl)c1 (racemic),121

# System: Arthrodermataceae
# Assay: Antifungal activity against dermatophytes at 28 degC after 48 to 96 hrs by broth microdilution test
# Conditions: not given
row,SMILES,MFC50 [µg/mL]
1,Clc1ccc(COC(Cn2ccnc2)c2ccc(Cl)cc2Cl)c(Cl)c1 (stereo not given) [MICONAZOLE],2
2,Clc1ccc(OC(CCn2ccnc2)c2ccccc2)c(Cl)c1 (racemic),16

# System: Arthrodermataceae
# Assay: Antifungal activity against dermatophytes at 28 degC after 5 days by broth microdilution test
# Conditions: not given
row,SMILES,MFC90 [µg/mL]
1,Clc1ccc(COC(Cn2ccnc2)c2ccc(Cl)cc2Cl)c(Cl)c1 (stereo not given) [MICONAZOLE],4
2,Clc1ccc(OC(CCn2ccnc2)c2ccccc2)c(Cl)c1 (racemic),32

# Same assay, conditions: Arthrodermataceae
row,SMILES,MFC [µg/mL]
1,Clc1ccc(COC(Cn2ccnc2)c2ccc(Cl)cc2Cl)c(Cl)c1 (stereo not given) [MICONAZOLE],3
2,Clc1ccc(OC(CCn2ccnc2)c2ccccc2)c(Cl)c1 (racemic),28.8

# System: Candida albicans
# Assay: Antifungal activity against fluconazole-sensitive Candida albicans Fe40 at 35 degC after 48 hrs by broth microdilution test
# Format: functional
# Conditions: not given
# Outline: as §1
row,SMILES,MIC [µg/mL]
1,Clc1ccc(COC(Cn2ccnc2)c2ccc(Cl)cc2Cl)c(Cl)c1 (stereo not given) [MICONAZOLE],4
2,OC(Cn1cncn1)(Cn1cncn1)c1ccc(F)cc1F [FLUCONAZOLE],0.25
3,Clc1ccc(OC(CCn2ccnc2)c2ccccc2)c(Cl)c1 (racemic),2

# System: not listed separately
# Assay: Therapeutic index, ratio of CC50 for human U937 cells to MIC90 for Candida albicans ATCC 10261
# Format: cell-based, U-937
# Conditions: not given
# Outline: (§3)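 Therapeutic index calculated as CC50 in the given cell line divided by MIC90.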
row,SMILES,selectivity ratio
1,Clc1ccc(COC(Cn2ccnc2)c2ccc(Cl)cc2Cl)c(Cl)c1 (stereo not given) [MICONAZOLE],30
2,OC(Cn1cncn1)(Cn1cncn1)c1ccc(F)cc1F [FLUCONAZOLE],5.1

# System: Candida albicans
# Assay: Antifungal activity against Candida albicans ATCC 10261 at 35 degC after 48 to 96 hrs by broth microdilution test
# Format: functional
# Conditions: not given
# Outline: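 Minimal fungicidal concentration for Candida. […] MFC is the lowest concentration allowing fewer than two colonies (99% killing).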
SMILES,MFC50 [µg/mL],MFC90 [µg/mL],MFC [µg/mL]
Clc1ccc(COC(Cn2ccnc2)c2ccc(Cl)cc2Cl)c(Cl)c1 (stereo not given) [MICONAZOLE],8,16,–
Clc1ccc(OC(CCn2ccnc2)c2ccccc2)c(Cl)c1 (racemic),8,16,11.4

# Same assay, conditions: Candida albicans, ATCC 10261; read-out: MFC
row,SMILES,MFC [µg/mL]
1,Clc1ccc(COC(Cn2ccnc2)c2ccc(Cl)cc2Cl)c(Cl)c1 (stereo not given) [MICONAZOLE],12.2
2,OC(Cn1cncn1)(Cn1cncn1)c1ccc(F)cc1F [FLUCONAZOLE],> 64

# System: not listed separately
# Assay: Therapeutic index, ratio of CC50 for human K562 cells to MIC90 for Candida albicans ATCC 10261
# Format: cell-based
# Conditions: not given
# Outline: as §3
row,SMILES,selectivity ratio
1,Clc1ccc(COC(Cn2ccnc2)c2ccc(Cl)cc2Cl)c(Cl)c1 (stereo not given) [MICONAZOLE],20
2,OC(Cn1cncn1)(Cn1cncn1)c1ccc(F)cc1F [FLUCONAZOLE],6

# System: Arthrodermataceae
# Assay: Antifungal activity against dermatophytes at 28 degC after 7 days by broth microdilution test
# Format: functional
# Conditions: 168 h
# Outline: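 Ten clinical isolates (two M. canis, five M. gypseum, three T. mentagrophytes) tested by NCCLS M38-A broth microdilution in MOPS-buffered RPMI 1640, pH 7.0, over 0.25–128 µg/mL. Conidial/hyphal suspension from PDA slants (28 °C, 7 days) adjusted to 65–70% transmittance at OD530, then diluted 1:50.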
SMILES,MIC [µg/mL],MIC50 [µg/mL],MIC90 [µg/mL]
Clc1ccc(COC(Cn2ccnc2)c2ccc(Cl)cc2Cl)c(Cl)c1 (stereo not given) [MICONAZOLE],0.9,1,1
Clc1ccc(OC(CCn2ccnc2)c2ccccc2)c(Cl)c1 (racemic),9.2,8,8

# System: Candida albicans
# Assay: Antifungal activity against fluconazole-resistant Candida albicans isolated from oropharyngeal or vaginal disease patient after 48 hrs by broth microdilution test
# Format: functional
# Conditions: not given
row,SMILES,MIC [µg/mL]
1,Clc1ccc(COC(Cn2ccnc2)c2ccc(Cl)cc2Cl)c(Cl)c1 (stereo not given) [MICONAZOLE],3
2,OC(Cn1cncn1)(Cn1cncn1)c1ccc(F)cc1F [FLUCONAZOLE],128
3,Clc1ccc(OC(CCn2ccnc2)c2ccccc2)c(Cl)c1 (racemic),7.2
